Data published in ChEMBL document CHEMBL4152263, “Novel anticancer hybrids from diazen-1-ium-1,2-diolate nitric oxide donor and ROS inducer plumbagin: Design, synthesis and biological evaluations” (Eur J Med Chem, 2018).
Activity calls are given as the source filed them. The rule behind the calls is not given here.

Key:
A549 [1] = assay: Induction of apoptosis in human A549 cells assessed as increase in late apoptotic cells after 24 hrs by FITC-annexin V/propidium iodide staining-based flow cytometric analysis; type: functional, cell-based
A549 [2] = assay: Induction of apoptosis in human A549 cells assessed as late apoptotic cells at 1 uM after 24 hrs by FITC-annexin V/propidium iodide staining-based flow cytometric analysis (reference value: 0.36%); type: functional
WRL68 = assay: Cytotoxicity against human WRL68 cells assessed as growth inhibition after 48 hrs by MTT assay; type: cell-based; conditions: WRL68, 48 h
In short: (§1)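 Cells seeded at 5.0 × 10^4/ml and left 24 h to adhere, then exposed to a range of test-compound concentrations for 44 h. MTT (5 mg/mL) was added for a further 4 h at 37 °C. Supernatant was removed, DMSO added, and OD read at 570 nm. IC50 after 48 h total exposure; mean ± SD, n = 3.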

HepG2 [3] = assay: Cytotoxicity against human HepG2 cells assessed as growth inhibition at 10 uM after 48 hrs by MTT assay relative to control; type: functional; conditions: HepG2, 48 h, read-out: GI
In short: (§2)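 Single-concentration MTT screen. Cells were seeded, allowed to adhere for 24 h, and exposed to compound for 48 h. MTT (5 mg/mL) was added for the last 4 h, then DMSO, with absorbance read at 570 nm. Result is inhibition rate (%) at the stated concentration; mean of three independent experiments.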

A549 [4] = assay: Induction of apoptosis in human A549 cells assessed as late apoptotic cells at 2 uM after 24 hrs by FITC-annexin V/propidium iodide staining-based flow cytometric analysis (reference value: 0.36%); type: functional
HCT-116 = assay: Cytotoxicity against human HCT116 cells assessed as growth inhibition after 48 hrs by MTT assay; type: functional, cell-based; conditions: HCT-116, 48 h; in short: as §1
A549 [5] = assay: Cytotoxicity against human A549 cells assessed as growth inhibition at 5 uM after 24 hrs in presence of nitric oxide scavenger carboxy-PTIO by MTT assay
A549 [6] = assay: Induction of reactive oxygen species formation in human A549 cells at 5 uM after 24 hrs by DCFH-DA probe-based flow cytometric analysis relative to control; type: functional
A549 [7] = assay: Induction of apoptosis in human A549 cells assessed as early apoptotic cells at 4 uM after 24 hrs by FITC-annexin V/propidium iodide staining-based flow cytometric analysis (reference value: 1.87%); type: functional
A549 [8] = assay: Induction of apoptosis in human A549 cells assessed as necrotic cells at 2 uM after 24 hrs by FITC-annexin V/propidium iodide staining-based flow cytometric analysis (reference value: 0.055%); type: functional
A549 [9] = assay: Induction of apoptosis in human A549 cells assessed as viable cells at 2 uM after 24 hrs by FITC-annexin V/propidium iodide staining-based flow cytometric analysis (reference value: 97.7%); type: functional; conditions: A549, 24 h, read-out: Activity
A549 [10] = assay: Induction of apoptosis in human A549 cells assessed as viable cells at 1 uM after 24 hrs by FITC-annexin V/propidium iodide staining-based flow cytometric analysis (reference value: 97.7%); type: functional; conditions: A549, 24 h, read-out: Activity
A549 [11] = assay: Induction of apoptosis in human A549 cells assessed as viable cells at 4 uM after 24 hrs by FITC-annexin V/propidium iodide staining-based flow cytometric analysis (reference value: 97.7%); type: functional; conditions: A549, 24 h, read-out: Activity
A549 [12] = assay: Cytotoxicity against human A549 cells assessed as growth inhibition at 10 uM after 48 hrs by MTT assay relative to control; type: functional; conditions: A549, 48 h, read-out: GI; in short: as §2
[13] = Drug metabolism in human A549 cells assessed as nitric oxide production at 5 uM after 24 hrs by Griess assay; type: ADME, cell-based; conditions: a549, 24 h
In short: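 A549 cells were plated at 5.0 × 10^4/ml and treated in triplicate with compound at 5 μM for varying times up to 24 h. NO release was quantified as nitrite plus nitrate by Griess assay (commercial kit); mean ± SD, n = 3.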

MDA-MB-231 [14] = assay: Cytotoxicity against human MDA-MB-231 cells assessed as growth inhibition at 10 uM after 48 hrs by MTT assay relative to control; type: functional; conditions: MDA-MB-231, 48 h, read-out: GI; in short: as §2
A549 [15] = assay: Induction of apoptosis in human A549 cells assessed as early apoptotic cells at 1 uM after 24 hrs by FITC-annexin V/propidium iodide staining-based flow cytometric analysis (reference value: 1.87%); type: functional
[16] = Drug metabolism in human A549 cells assessed as nitric oxide production at 5 uM after 24 hrs in presence of nitric oxide scavenger carboxy-PTIO by Griess assay; type: ADME, cell-based; conditions: a549, 24 h
In short: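 A549 cells were pre-incubated with the NO scavenger carboxy-PTIO (50 μM) for 1 h, then treated with compound (5 μM) for 24 h. Proliferation was read by MTT and NO by Griess assay (nitrite/nitrate); mean ± SD of three independent experiments.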

A549 [17] = assay: Induction of apoptosis in human A549 cells assessed as early apoptotic cells at 2 uM after 24 hrs by FITC-annexin V/propidium iodide staining-based flow cytometric analysis (reference value: 1.87%); type: functional
MDA-MB-231 [18] = assay: Cytotoxicity against human MDA-MB-231 cells assessed as growth inhibition after 48 hrs by MTT assay; type: functional, cell-based; conditions: MDA-MB-231, 48 h; in short: as §1
A549 [19] = assay: Induction of apoptosis in human A549 cells assessed as necrotic cells at 4 uM after 24 hrs by FITC-annexin V/propidium iodide staining-based flow cytometric analysis (reference value: 0.055%); type: functional
HK-2 = assay: Cytotoxicity against human HK2 cells assessed as growth inhibition after 48 hrs by MTT assay; type: cell-based; conditions: HK-2, 48 h; in short: as §1
A549 [20] = assay: Induction of apoptosis in human A549 cells assessed as necrotic cells at 1 uM after 24 hrs by FITC-annexin V/propidium iodide staining-based flow cytometric analysis (reference value: 0.055%); type: functional
A549 [21] = assay: Cytotoxicity against human A549 cells assessed as growth inhibition after 48 hrs by MTT assay; type: functional, cell-based; conditions: A549, 48 h; in short: as §1
A549 [22] = assay: Induction of apoptosis in human A549 cells assessed as late apoptotic cells at 4 uM after 24 hrs by FITC-annexin V/propidium iodide staining-based flow cytometric analysis (reference value: 0.36%); type: functional
HepG2 [23] = assay: Cytotoxicity against human HepG2 cells assessed as growth inhibition after 48 hrs by MTT assay; type: functional, cell-based; conditions: HepG2, 48 h; in short: as §1
MDA-MB-231 [24] = assay: Cytotoxicity against human MDA-MB-231 cells assessed as growth inhibition at 20 uM after 48 hrs by MTT assay relative to control; type: functional; conditions: MDA-MB-231, 48 h, read-out: GI; in short: as §2
A549 [25] = assay: Cytotoxicity against human A549 cells assessed as growth inhibition at 20 uM after 48 hrs by MTT assay relative to control; type: functional; conditions: A549, 48 h, read-out: GI; in short: as §2
HepG2 [26] = assay: Cytotoxicity against human HepG2 cells assessed as growth inhibition at 20 uM after 48 hrs by MTT assay relative to control; type: functional; conditions: HepG2, 48 h, read-out: GI; in short: as §2

Compound	IC50 (WRL68) [µM]	inhibition of growth at 10 µM (HepG2 [3]) [%]	IC50 (HCT-116) [µM]	inhibition of growth at 10 µM (A549 [12]) [%]	inhibition of growth at 10 µM (MDA-MB-231 [14]) [%]	IC50 (MDA-MB-231 [18]) [µM]	IC50 (HK-2) [µM]	IC50 (A549 [21]) [µM]	IC50 (HepG2 [23]) [µM]	further results
CC1=C(CCCC(=O)OCO/[N+]([O-])=N/N2CCOCC2)C(=O)c2c(O)cccc2C1=O	> 40	75.4	4.21	91.2	88.3	4.12	23.5	3.48	5.52	Activity (A549 [1]): Dose-dependent effect; Activity (A549 [2]): 4.18%; Activity (A549 [4]): 10.1%; growth inhibition (GI) (A549 [5]): inactive; fold change (FC) (A549 [6]): 1.64; Activity (A549 [7]): 6.93%; Activity (A549 [8]): 6.53%; viability at 2 µM (A549 [9]): 79.6%; viability at 1 µM (A549 [10]): 92.2%; viability at 4 µM (A549 [11]): 45.4%; Drug metabolism [13]: Metabolite_Detected; Activity (A549 [15]): 2.09%; Drug metabolism [16]: Metabolite_Notdetected; Activity (A549 [17]): 3.74%; Activity (A549 [19]): 17.3%; Activity (A549 [20]): 1.56%; Activity (A549 [22]): 30.3%
CC1=C(CCCC(=O)OCO/[N+]([O-])=N/N2CCCCC2)C(=O)c2c(O)cccc2C1=O	> 40	80.3	5.26	86.7	83.6	4.92	17.7	4.27	6.68	growth inhibition (GI) (A549 [5]): inactive; Drug metabolism [13]: Metabolite_Detected; Drug metabolism [16]: Metabolite_Notdetected
CC1=C(CCCC(=O)OCCCO/[N+]([O-])=N/N2CCOCC2)C(=O)c2c(O)cccc2C1=O		8.2		11.3	9.5					
CC1=C(CCC(=O)OCO/[N+]([O-])=N/N2CCOCC2)C(=O)c2c(O)cccc2C1=O	19.3	31.3	15.6	40.3	37.2	13.5	24.6	12.3	16.5	
CC1=C(CCCC(=O)OCCCCO/[N+]([O-])=N/N2CCOCC2)C(=O)c2c(O)cccc2C1=O		32.2		38.2	30.6					
CC1=C(CCCC(=O)O)C(=O)c2c(O)cccc2C1=O										inhibition of growth at 20 µM (MDA-MB-231 [24]): 9.9%; inhibition of growth at 20 µM (A549 [25]): 8.5%; inhibition of growth at 20 µM (HepG2 [26]): 28.6%
CC1=C(CCCC(=O)OCO/[N+]([O-])=N/N2CCCC2)C(=O)c2c(O)cccc2C1=O	16.6	69.7	9.32	65.6	70.8	6.97	18.1	9.24	7.12	
CC1=C(CCC(=O)OCO/[N+]([O-])=N/N2CCCC2)C(=O)c2c(O)cccc2C1=O	19.5	29.8	17.2	32.9	31.6	15.2	25.6	16.4	17.8	
CC1=C(CCCC(=O)OCCO/[N+]([O-])=N/N2CCOCC2)C(=O)c2c(O)cccc2C1=O		25		23.7	26.2					
CC1=CC(=O)c2c(O)cccc2C1=O [PLUMBAGIN]	15.4	58.9	9.8	60.7	73.8	6.5	23.6	8.9	9.17	fold change (FC) (A549 [6]): 1.34
CC1=C(CCC(=O)OCO/[N+]([O-])=N/N2CCCCC2)C(=O)c2c(O)cccc2C1=O	28.2	35.1	20.2	45	40.1	11.7	27.7	10.8	14.4	
CC1=C(CCC(=O)OCCCCO/[N+]([O-])=N/N2CCOCC2)C(=O)c2c(O)cccc2C1=O		28.8		24.4	29.4					
CC1=C(CCC(=O)OCCO/[N+]([O-])=N/N2CCOCC2)C(=O)c2c(O)cccc2C1=O		32.5		30.3	35.7					
[O-]/[N+](=N\OCCl)N1CCOCC1		16.4		19.1	13.3					
[O-]/[N+](=N\OCCl)N1CCCCC1		17.6		10.8	11.4					
CC1=C(CCC(=O)OCCCO/[N+]([O-])=N/N2CCOCC2)C(=O)c2c(O)cccc2C1=O		28		26.9	28.6					
